The text below walks through data of article PMC3698760 (Journal of the American Heart Association: Cardiovascular …, 2013).

One data set can be described thus: Circular dichroism. Format: physicochemical. Particulars: CD spectra in water, 200 to 260 nm. Put shortly: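 Spectra of peptides and human apoA-I (17.8 to 178 μmol/L) recorded at 25°C in a thermostatted quartz cell with 0.1 mm path length, scanning 200–260 nm. Results expressed as mean residue ellipticity (deg cm² dmol⁻¹).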
In general terms: CD spectra are sensitive to the conformation of chiral molecules.

Data set [1] concerns apoE−/− mice fed a high‐fat diet. Description: Aortic atherosclerotic lesion formation, 16-week treatment. Format: in vivo. To be noted: scrambled FAMP i.p. 3 times per week, 16 weeks; Oil Red O; mean±SD. The gist of the method:
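Male apoE−/− mice, bought at six weeks, fed a high-fat diet (0.5% cholesterol, 10% fat) and dosed i.p. 3 times per week for 16 weeks: test peptide at 10 or 50 mg/kg per day, or scrambled peptide. Whole aortas were then stained with Oil Red O. Lesion area was scored by image analysis as percentage of aorta from ascending aorta to abdominal bifurcation.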

Data set [2] has as its system apoE‐deficient mice. Description: Plasma lipoprotein profiles analyzed by HPLC, 16-week treatment. Format: in vivo. To be noted: scrambled peptides i.p. 16 weeks, n=7, mean±SD. Put shortly:
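Plasma from apoE−/− mice after 16-week i.p. dosing (3 times weekly) was separated by HPLC into 20 particle-size subfractions. Each subfraction was assayed enzymatically for total cholesterol, free cholesterol, triglycerides and phospholipids; mean±SD.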

Data set [3] has as its system apoE‐deficient mice. Description: Plasma lipid profiles by enzymatic assay, 16-week treatment. Format: in vivo. To be noted: scrambled peptides i.p. 16 weeks, n=7; high-fat-fed apoE-deficient mice; mean±SD. The gist of the method: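 Overnight-fasting plasma taken after 16 weeks from 19 of 23 high-fat-fed apoE−/− mice. Dosing was i.p. 3 times weekly with scrambled peptide or test peptide at 10 or 50 mg/kg per day. Total cholesterol, triglyceride and HDL cholesterol were measured by enzymatic assay; mean±SD.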

The next data set deals with A172 human glioblastoma. Description: Cellular cholesterol efflux in A172 human cells. To be noted: 4 hours. Format: cell-based. The gist of the method:
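A172 human glioblastoma cells were grown in DMEM with 10% FBS and antibiotics, then labelled with ³H‑cholesterol. Efflux ran in serum‑free medium with 0.2% BSA, 5 μmol/L T0901317 and 5 μmol/L 9‑cis‑retinoic acid, with or without 10 μmol/L probucol. Acceptor was human apoA‑I or test peptide at 20 μg/mL, or a molar dose series, for 4 h. n=4–5; mean±SD.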

The subject of data set [4] is monocyte‐derived macrophages from an ABCA1‐deficient Tangier disease patient. Format: cell-based, human. Particulars: 20 μg/mL, 4 hours, n=4. The gist of the method: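 Peripheral blood monocyte‑derived macrophages came from a healthy volunteer and a Tangier disease patient, with ethics approval and written consent. Cells were isolated by Lymphoprep density separation and labelled with ³H‑cholesterol. Efflux was run in serum‑free 0.2% BSA medium with or without 20 μg/mL human apoA‑I or test peptide for 4 h. n=4; mean±SD.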

The next data set deals with ABCA1 (Homo sapiens, UniProt O95477). Description: Probucol-inhibitable, ABCA1-specific cholesterol efflux in A172 cells. Format: cell-based. Particulars: probucol 10 μmol/L. Put shortly: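 A172 glioblastoma cells, labelled with ³H-cholesterol, were held in serum-free 0.2% BSA medium with 5 μmol/L T0901317 and 5 μmol/L 9-cis-retinoic acid. Cells were exposed for 4 h to 20 μg/mL acceptor, with or without 10 μmol/L probucol. ABCA1-dependent efflux was taken as the probucol-inhibitable fraction.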
Sequence of ABCA1 (O95477 whole entry): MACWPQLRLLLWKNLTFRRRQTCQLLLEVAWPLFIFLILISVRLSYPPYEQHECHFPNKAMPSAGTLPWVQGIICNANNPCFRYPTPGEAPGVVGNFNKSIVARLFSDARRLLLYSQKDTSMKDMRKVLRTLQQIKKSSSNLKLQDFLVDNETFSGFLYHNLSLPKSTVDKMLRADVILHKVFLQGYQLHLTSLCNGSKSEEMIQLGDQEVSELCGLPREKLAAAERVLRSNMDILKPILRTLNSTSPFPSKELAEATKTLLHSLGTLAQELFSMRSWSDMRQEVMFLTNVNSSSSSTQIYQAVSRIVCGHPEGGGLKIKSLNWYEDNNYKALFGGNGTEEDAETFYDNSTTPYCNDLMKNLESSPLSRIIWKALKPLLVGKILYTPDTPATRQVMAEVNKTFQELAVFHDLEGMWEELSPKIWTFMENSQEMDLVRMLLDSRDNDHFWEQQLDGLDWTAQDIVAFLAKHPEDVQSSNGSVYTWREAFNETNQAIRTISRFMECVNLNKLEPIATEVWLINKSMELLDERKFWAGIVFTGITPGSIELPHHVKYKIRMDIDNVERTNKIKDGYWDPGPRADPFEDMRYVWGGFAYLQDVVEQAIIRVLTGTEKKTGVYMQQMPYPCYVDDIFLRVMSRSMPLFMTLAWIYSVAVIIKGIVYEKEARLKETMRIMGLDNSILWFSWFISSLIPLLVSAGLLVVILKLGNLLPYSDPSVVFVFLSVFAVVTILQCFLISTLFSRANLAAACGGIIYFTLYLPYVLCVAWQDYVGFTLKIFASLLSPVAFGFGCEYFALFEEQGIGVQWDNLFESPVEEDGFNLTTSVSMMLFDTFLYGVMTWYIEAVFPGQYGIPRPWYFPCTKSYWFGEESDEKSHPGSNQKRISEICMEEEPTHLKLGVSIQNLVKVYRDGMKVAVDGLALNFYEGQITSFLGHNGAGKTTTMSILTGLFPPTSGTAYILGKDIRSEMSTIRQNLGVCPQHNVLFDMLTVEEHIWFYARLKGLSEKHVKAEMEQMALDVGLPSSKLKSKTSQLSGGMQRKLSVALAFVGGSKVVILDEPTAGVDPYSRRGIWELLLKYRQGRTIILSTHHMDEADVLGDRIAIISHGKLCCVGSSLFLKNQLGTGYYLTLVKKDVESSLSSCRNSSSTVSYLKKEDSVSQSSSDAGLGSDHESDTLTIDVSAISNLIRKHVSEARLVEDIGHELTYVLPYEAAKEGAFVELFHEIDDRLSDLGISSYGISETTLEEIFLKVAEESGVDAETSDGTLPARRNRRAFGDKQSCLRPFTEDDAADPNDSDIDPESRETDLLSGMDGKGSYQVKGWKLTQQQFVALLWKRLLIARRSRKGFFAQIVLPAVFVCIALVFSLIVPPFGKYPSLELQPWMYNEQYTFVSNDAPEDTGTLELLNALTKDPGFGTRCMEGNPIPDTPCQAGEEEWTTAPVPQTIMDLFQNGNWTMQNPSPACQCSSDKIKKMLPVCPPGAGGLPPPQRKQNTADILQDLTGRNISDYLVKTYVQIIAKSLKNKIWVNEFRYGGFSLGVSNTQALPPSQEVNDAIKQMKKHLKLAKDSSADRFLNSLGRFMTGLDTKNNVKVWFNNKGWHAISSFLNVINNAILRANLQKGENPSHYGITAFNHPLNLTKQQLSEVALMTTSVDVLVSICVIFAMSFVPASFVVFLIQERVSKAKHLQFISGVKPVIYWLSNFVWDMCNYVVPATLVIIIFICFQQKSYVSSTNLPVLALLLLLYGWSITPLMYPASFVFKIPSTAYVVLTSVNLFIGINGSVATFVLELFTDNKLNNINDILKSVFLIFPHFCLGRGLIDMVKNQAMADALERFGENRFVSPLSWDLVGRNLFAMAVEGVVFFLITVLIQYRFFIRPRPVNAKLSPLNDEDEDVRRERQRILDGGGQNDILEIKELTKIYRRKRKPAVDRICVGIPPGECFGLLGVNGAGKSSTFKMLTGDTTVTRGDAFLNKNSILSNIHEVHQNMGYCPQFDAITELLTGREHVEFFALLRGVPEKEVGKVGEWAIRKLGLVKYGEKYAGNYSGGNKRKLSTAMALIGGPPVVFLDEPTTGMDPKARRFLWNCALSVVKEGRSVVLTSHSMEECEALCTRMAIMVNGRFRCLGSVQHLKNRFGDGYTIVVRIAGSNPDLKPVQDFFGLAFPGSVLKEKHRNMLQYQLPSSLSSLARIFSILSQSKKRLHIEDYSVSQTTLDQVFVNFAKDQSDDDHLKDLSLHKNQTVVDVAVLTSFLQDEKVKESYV

For H-ALEHLFTLSEKALKALEDLLKKLL-OH [FAMP2], the “α‐helical conformation (CD spectra)” value in the data set “Circular dichroism” is recorded as “formed strong α‐helical conformations”.
As for “H-ATEFLHLLLLKLLKKKEDELLAYA-OH [Scrambled FAMP, reference compound]”, the “relative surface area of aortic plaque lesions” value in data set [1] turned out to be 31.3±8.9%. Moreover, in the data set on apoE‐deficient mice [2], the “Cholesterol, CM (>80 nm)” value worked out at 106.2 ± 47.8 mg/dL; the “Cholesterol, HDL (8 to 16 nm)” value was determined as 23.0 ± 4.5 mg/dL; the “Cholesterol, HDL Subfractions Intermediate Particles” value amounted to 12.0 ± 3.4 mg/dL; the “Cholesterol, HDL Subfractions Large Particles” value was 7.2 ± 1.5 mg/dL. Moreover, in the data set with apoE‐deficient mice [2], the “Cholesterol, HDL Subfractions Small Particles” value is 3.8 ± 0.5 mg/dL; the “Cholesterol, LDL (16 to 30 nm)” value is 165.3 ± 25.4 mg/dL; the “Cholesterol, VLDL (30 to 80 nm)” value is 423.7 ± 96.1 mg/dL; the “Free cholesterol, CM (>80 nm)” value amounted to 44.9 ± 20.5 mg/dL. In addition, in the data set with apoE‐deficient mice [2], the “Free cholesterol, HDL (8 to 16 nm)” value was 12.5 ± 1.4 mg/dL; the “Free cholesterol, HDL Subfractions Intermediate Particles” value amounted to 5.1 ± 0.5 mg/dL; the “Free cholesterol, HDL Subfractions Large Particles” value was 5.7 ± 1.1 mg/dL; the “Free cholesterol, HDL Subfractions Small Particles” value was found to be 1.7 ± 0.2 mg/dL. In the data set on apoE‐deficient mice [2], the “Free cholesterol, LDL (16 to 30 nm)” value was 80.9 ± 10.1 mg/dL; the “Free cholesterol, VLDL (30 to 80 nm)” value is 179.8 ± 35.9 mg/dL; the “Phospholipids, CM (>80 nm)” value was determined as 53.0 ± 22.3 mg/dL; the “Phospholipids, HDL (8 to 16 nm)” value came to 45.5 ± 10.3 mg/dL. Besides, in the data set with apoE‐deficient mice [2], the “Phospholipids, HDL Subfractions Intermediate Particles” value was determined as 28.1 ± 7.4 mg/dL; the “Phospholipids, HDL Subfractions Large Particles” value was found to be 12.4 ± 3.3 mg/dL; the “Phospholipids, HDL Subfractions Small Particles” value stood at 5.0 ± 1.7 mg/dL; the “Phospholipids, LDL (16 to 30 nm)” value amounted to 133.6 ± 20.5 mg/dL. Also, in the data set on apoE‐deficient mice [2], the “Phospholipids, VLDL (30 to 80 nm)” value was 228.2 ± 40.0 mg/dL; the “Triglyceride, CM (>80 nm)” value was 13.9 ± 7.5 mg/dL; the “Triglyceride, HDL (8 to 16 nm)” value is 3.3 ± 0.8 mg/dL; the “Triglyceride, HDL Subfractions Intermediate Particles” value is 1.5 ± 0.5 mg/dL. Moreover, in the data set on apoE‐deficient mice [2], the “Triglyceride, HDL Subfractions Large Particles” value worked out at 0.6 ± 0.2 mg/dL; the “Triglyceride, HDL Subfractions Small Particles” value amounted to 1.1 ± 0.3 mg/dL; the “Triglyceride, LDL (16 to 30 nm)” value turned out to be 12.3 ± 4.2 mg/dL; the “Triglyceride, VLDL (30 to 80 nm)” value amounted to 33.8 ± 7.7 mg/dL. Moreover, in the data set with apoE‐deficient mice [3], the “HDL Cholesterol” value is 12.6 ± 4.8 mg/dL, the “Total Cholesterol” value was 1373.9 ± 499.2 mg/dL and the Triglyceride came out at 119.9 ± 21.7 mg/dL.
For “human apoA‐I: Human apoA‐I purchased from Calbiochem, 243–amino acid major HDL protein”, in the data set on A172 human glioblastoma (A172 cells), the “concentration adequate for a saturating effect on cholesterol efflux” value stood at 20 µg/mL. In the data set with A172 human glioblastoma (probucol 10 μmol/L, 20 μg/mL), the “effect of ABCA1 inactivation (probucol) on peptide-mediated cholesterol efflux” value was “drastically inhibited”. The “cholesterol efflux in Tangier disease macrophages vs healthy subject” value in data set [4] was “suppressed”.
As for “Ac-DWFKAFYDKVAEKFKEAF-NH2 [L‐4F, reference compound]”, on ABCA1, the “percentage of probucol‐inhibitable, ABCA1‐specific cholesterol efflux” value is reported as “much more unspecific cholesterol efflux compared with FAMP5”.
H-ATEHLSTLSEKAKPALEDLLKKLL-OH [FAMP4]: in the data set “Circular dichroism”, the “α‐helical conformation (CD spectra)” value is on record as “but not FAMP4, formed strong α‐helical conformations”.
